For 33 compounds, EC50 results are on record in BindingDB's records for doi:10.1016/j.bmcl.2014.05.064 (The University of Tokyo, 2014).

Structures are written as SMILES.

In general, EC50 refers to the concentration needed to bring the measured effect to its halfway point.

T1 sequence (O15118 23-1278 I1061T limits assumed): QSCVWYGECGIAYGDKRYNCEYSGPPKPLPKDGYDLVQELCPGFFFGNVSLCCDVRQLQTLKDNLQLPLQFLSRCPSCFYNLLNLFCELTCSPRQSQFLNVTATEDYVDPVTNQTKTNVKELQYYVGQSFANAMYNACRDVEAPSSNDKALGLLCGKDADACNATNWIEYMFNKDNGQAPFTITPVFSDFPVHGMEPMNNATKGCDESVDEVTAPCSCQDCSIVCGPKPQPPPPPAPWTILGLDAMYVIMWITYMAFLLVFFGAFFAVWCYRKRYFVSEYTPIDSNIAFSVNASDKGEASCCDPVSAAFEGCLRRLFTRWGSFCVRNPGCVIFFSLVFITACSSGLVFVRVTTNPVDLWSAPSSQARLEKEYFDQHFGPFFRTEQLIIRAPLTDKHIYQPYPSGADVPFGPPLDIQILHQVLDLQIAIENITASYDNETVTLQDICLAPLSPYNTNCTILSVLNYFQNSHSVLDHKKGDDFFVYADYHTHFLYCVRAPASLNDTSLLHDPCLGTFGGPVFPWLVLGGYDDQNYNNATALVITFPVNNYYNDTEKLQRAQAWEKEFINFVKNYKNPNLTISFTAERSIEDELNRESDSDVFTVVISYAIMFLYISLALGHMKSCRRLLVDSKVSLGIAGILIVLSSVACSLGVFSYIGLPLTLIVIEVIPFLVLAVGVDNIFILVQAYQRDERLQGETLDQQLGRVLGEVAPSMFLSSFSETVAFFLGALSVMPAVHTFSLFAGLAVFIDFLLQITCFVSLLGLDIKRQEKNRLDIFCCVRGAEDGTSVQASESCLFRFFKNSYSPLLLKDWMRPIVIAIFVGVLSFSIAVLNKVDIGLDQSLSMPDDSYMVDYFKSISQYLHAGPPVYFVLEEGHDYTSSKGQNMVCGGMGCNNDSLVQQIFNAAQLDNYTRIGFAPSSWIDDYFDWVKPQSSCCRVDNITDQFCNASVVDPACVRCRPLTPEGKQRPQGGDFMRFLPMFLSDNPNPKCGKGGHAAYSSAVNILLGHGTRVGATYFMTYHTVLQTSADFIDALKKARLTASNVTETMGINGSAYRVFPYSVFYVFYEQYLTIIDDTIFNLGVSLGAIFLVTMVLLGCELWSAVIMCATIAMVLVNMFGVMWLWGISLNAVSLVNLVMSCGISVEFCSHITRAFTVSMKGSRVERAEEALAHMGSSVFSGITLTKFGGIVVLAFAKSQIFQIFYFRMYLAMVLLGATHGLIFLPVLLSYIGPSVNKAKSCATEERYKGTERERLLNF

This assay addresses T1, NPC intracellular cholesterol transporter 1 [I1061T] (Homo sapiens, UniProt O15118, I1061T).
T1 construct: gene NPC1
Kind of assay: Binding affinity to FLAG/tGFP-tagged NPC1 I1061T mutant (unknown origin) expressed in HEK293 cells assessed as localization after 24 hrs by fluorescence microscopy. In short, it runs like this: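 HEK293 cells stably expressing NPC1 I1061T-tGFP were exposed to compound for 24 h, fixed, and nuclei stained with Hoechst 33342. In the images, each cell was scored by tGFP pattern: ER 0, mixed ER+vesicle 0.5, vesicular 1. Scores were averaged to give the vesicular-localization percentage, and EC50 was taken from concentration-response. Data are mean ± standard deviation of three independent experiments.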
Regarding `CC(C)CCC[C@@H](C)[C@H]1CC[C@H]2[C@@H]3C[C@@H](O)[C@@]4(O)C[C@@H](OCCN5CCOCC5)CC[C@]4(C)[C@H]3CC[C@]12C`, the EC50 came out at 1 µM. With `C[C@H](CCC(=O)N(C)C)[C@H]1CC[C@H]2[C@@H]3CC=C4C[C@@H](O)CC[C@]4(C)[C@H]3CC[C@]12C` [(4R)-4-[(1S,2R,5S,10S,11S,14R,15R)-5-hydroxy-2,15-dimethyltetracyclo[8.7.0.0^{2,7}.0^{11,15}]heptadec-7-en-14-yl]-N,N-dimethylpentanamide], the EC50 turned out to be 3.1 µM. For the compound `CCN(CC)C(=O)CC[C@@H](C)[C@H]1CC[C@H]2[C@@H]3CC=C4C[C@@H](O)CC[C@]4(C)[C@H]3CC[C@]12C`, the EC50 was found to be 1.7 µM. The result for `CC(C)CCC[C@@H](C)[C@H]1CC[C@H]2[C@@H]3CC(=O)[C@@]4(O)C[C@@H](O)CC[C@]4(C)[C@H]3CC[C@]12C` reads 1.7 µM; that for `CC(C)CCC[C@@H](C)[C@H]1CC[C@H]2[C@@H]3C[C@@H](O)[C@@]4(O)C[C@@H](OCC(N)=O)CC[C@]4(C)[C@H]3CC[C@]12C`, 0.84 µM. Consider `C[C@H](CCCC(C)(C)O)[C@H]1CC[C@H]2[C@@H]3C[C@@H](O)[C@@]4(O)C[C@@H](O)CC[C@]4(C)[C@H]3CC[C@]12C`, for which the 50% effective concentration (EC50) is 1.7 µM. In the case of `C[C@H](CCCC(C)(C)O)[C@H]1CC[C@H]2[C@@H]3C(=O)C=C4C[C@@H](O)CC[C@]4(C)[C@H]3CC[C@]12C`, the concentration for a half-maximal effect (EC50) stood at 1.5 µM. For `CC(C)CCC[C@@H](C)[C@H]1CC[C@H]2[C@@H]3C[C@@H](O)[C@@]4(O)C[C@@H](OCC(=O)N(CCO)CCO)CC[C@]4(C)[C@H]3CC[C@]12C`, the EC50 turned out to be 0.56 µM. For the compound `CC(C)CCC[C@@H](C)[C@H]1CC[C@H]2[C@@H]3[C@@H](O)C=C4C[C@@H](O)CC[C@]4(C)[C@H]3CC[C@]12C` [CHEBI:42989], the EC50 is 3.4 µM. For `CC(C)CCC[C@@H](C)[C@H]1CC[C@H]2[C@@H]3[C@@H](O)C=C4C[C@@H](OC(=O)N5CCOCC5)CC[C@]4(C)[C@H]3CC[C@]12C`, the half-maximal effective concentration (EC50) came out at 6.1 µM. The result for `C[C@H](COc1cc(C(F)(F)F)cc(C(F)(F)F)c1)[C@H]1CC[C@H]2[C@@H]3C[C@@H](O)[C@@]4(O)C[C@@H](OCC(=O)N5CCOCC5)CC[C@]4(C)[C@H]3CC[C@]12C` reads more than 10 µM; that for `C[C@H](CCCC(C)(C)O)[C@H]1CC[C@H]2[C@@H]3CC=C4C[C@@H](OCC(=O)N(C)C)CC[C@]4(C)[C@H]3CC[C@]12C`, 1.4 µM; that for `CCN(CC)C(=O)CO[C@H]1CC[C@@]2(C)C(=CC[C@H]3[C@@H]4CC[C@H]([C@H](C)CCCC(C)(C)O)[C@@]4(C)CC[C@@H]32)C1`, 4.8 µM. As to `CC(C)CCC[C@@H](C)[C@H]1CC[C@H]2[C@@H]3CC[C@@]4(O)[C@@H](O)[C@@H](O)CC[C@]4(C)[C@H]3CC[C@]12C` [Cholestane-3b,4b,5a-triol], the half-maximal effective concentration (EC50) was found to be 4.3 µM. As for `C[C@H](CNC(=O)c1cc(C(F)(F)F)cc(C(F)(F)F)c1)[C@H]1CC[C@H]2[C@@H]3C[C@@H](O)[C@@]4(O)C[C@@H](OCC(=O)N5CCOCC5)CC[C@]4(C)[C@H]3CC[C@]12C`, the figure is 0.086 µM. Regarding `C[C@H](CCCC(C)(C)O)[C@H]1CC[C@H]2[C@@H]3CCC4=CC(=O)CC[C@]4(C)[C@H]3CC[C@]12C`, the half-maximal effective concentration (EC50) was found to be 4 µM. With `C[C@H](CCCC(C)(C)O)[C@H]1CC[C@H]2[C@@H]3CC=C4C[C@@H](O)CC[C@]4(C)[C@H]3CC[C@]12C` [(1S,2R,5S,10S,11S,14R,15R)-14-[(2R)-6-hydroxy-6-methylheptan-2-yl]-2,15-dimethyltetracyclo[8.7.0.0^{2,7}.0^{11,15}]heptadec-7-en-5-ol], the EC50 stood at 3.3 µM. As for `CCN(CC)CCO[C@H]1CC[C@@]2(C)C(=CC[C@H]3[C@@H]4CC[C@H]([C@H](C)CCCC(C)(C)O)[C@@]4(C)CC[C@@H]32)C1`, the figure is 9.9 µM. As for `CC(C)CCC[C@@H](C)[C@H]1CC[C@H]2[C@@H]3C(=O)C=C4C[C@@H](OCC(=O)N5CCOCC5)CC[C@]4(C)[C@H]3CC[C@]12C`, the figure is 0.29 µM; as for `CC(C)CCC[C@@H](C)[C@H]1CC[C@H]2[C@@H]3C[C@@H](O)[C@@]4(O)C[C@@H](OCC(=O)N5CCCCC5)CC[C@]4(C)[C@H]3CC[C@]12C`, 1.8 µM. The result for `CC(C)CCC[C@@H](C)[C@H]1CC[C@H]2[C@@H]3C[C@@H](O)[C@@]4(O)C[C@@H](O)CC[C@]4(C)[C@H]3CC[C@]12C` [CHEBI:28082] reads 1.7 µM; that for `CC(C)CCC[C@@H](C)[C@H]1CC[C@H]2[C@@H]3C[C@@H](O)[C@@]4(O)C[C@@H](OCC(=O)N5CCOCC5)CC[C@]4(C)[C@H]3CC[C@]12C`, 0.15 µM. With `CC(C)C(=O)NC[C@@H](C)[C@H]1CC[C@H]2[C@@H]3C[C@@H](O)[C@@]4(O)C[C@@H](OCC(=O)N5CCOCC5)CC[C@]4(C)[C@H]3CC[C@]12C`, the EC50 is 0.37 µM.

Regarding `CC(C)CC[C@H](O)[C@@H](C)[C@H]1CC[C@H]2[C@@H]3CC=C4C[C@@H](O)CC[C@]4(C)[C@H]3CC[C@]12C` [(1S,2R,5S,10S,11S,14R,15S)-14-[(2S,3S)-3-hydroxy-6-methylheptan-2-yl]-2,15-dimethyltetracyclo[8.7.0.0^{2,7}.0^{11,15}]heptadec-7-en-5-ol], the EC50 is 2.9 µM.

With `CC(C)CCC[C@@H](C)[C@H]1CC[C@H]2[C@@H]3[C@@H](O)C=C4C[C@@H](OCCO)CC[C@]4(C)[C@H]3CC[C@]12C`, the EC50 turned out to be 3.4 µM. The result for `CC(C)CCC[C@@H](C)[C@H]1CC[C@H]2[C@@H]3[C@@H](O)C=C4C[C@@H](OCC(=O)N5CCOCC5)CC[C@]4(C)[C@H]3CC[C@]12C` reads 0.36 µM.

Regarding `C[C@H](CCCC(C)(C)O)[C@H]1CC[C@H]2[C@@H]3CC=C4C[C@@H](OCC(=O)N5CCOCC5)CC[C@]4(C)[C@H]3CC[C@]12C`, the EC50 turned out to be 0.88 µM. As for `C[C@H](CCCC(C)(C)O)[C@H]1CC[C@H]2[C@@H]3[C@@H](O)C=C4C[C@@H](O)CC[C@]4(C)[C@H]3CC[C@]12C`, the figure is 1.9 µM; as for `C[C@H](CNC(=O)N(C)C)[C@H]1CC[C@H]2[C@@H]3C[C@@H](O)[C@@]4(O)C[C@@H](OCC(=O)N5CCOCC5)CC[C@]4(C)[C@H]3CC[C@]12C`, 6.8 µM; as for `CC(C)CCC[C@@H](C)[C@H]1CC[C@H]2[C@@H]3C(=O)C=C4C[C@@H](O)CC[C@]4(C)[C@H]3CC[C@]12C` [CHEBI:64294], 8.7 µM. The result for `CC[C@H](/C=C/[C@@H](C)[C@H]1CC[C@H]2[C@@H]3C[C@@H](O)[C@@]4(O)C[C@@H](OCC(=O)N5CCOCC5)CC[C@]4(C)[C@H]3CC[C@]12C)C(C)C` reads 0.36 µM. The result for `C[C@]12CC[C@H](O)CC1=CC[C@@H]1[C@@H]2CC[C@]2(C)C(=O)CC[C@@H]12` [Prasterone] reads more than 10 µM; that for `CC(C)CCC[C@@H](C)[C@H]1CC[C@H]2[C@@H]3CC(=O)[C@H]4C[C@@H](O)CC[C@]4(C)[C@H]3CC[C@]12C` [5alpha-CHOLESTAN-3beta-OL-6-ONE], 3.4 µM.
